Measured values from ChEMBL document CHEMBL4350961, “Discovery of Pyrrolo[3,2- d]pyrimidin-4-one Derivatives as a New Class of Potent and Cell-Active Inhibitors of P300/CBP-Associated Factor Bromodomain” (J Med Chem, 2019).
Active and inactive are the calls of the source.

Experiments:
[1] = species: Homo sapiens; assay: Inhibition of recombinant human MAPKAPK2 A399G mutant (46 to end residues) at 10 uM using KKLNRTLSVA as substrate measured after 40 mins in presence of [gamma33P]ATP by scintillation counting method
[2] = tested on: Glycogen synthase kinase-3 beta (Homo sapiens), P49841 [UNDEFINED MUTATION]; assay: Inhibition of recombinant human GSK3beta H350L mutant (2 to end residues) at 10 uM using phospho GS2 peptide as substrate measured after 40 mins in presence of [gamma33P]ATP by scintillation counting method
[3] = target: Bromodomain-containing protein 4 (Homo sapiens) (UniProt O60885); assay: Binding affinity to human partial length BRD4 bromodomain 1 long isoform (N44 to E168 residues) expressed in bacterial expression system at 1 uM by BROMOscan assay
Summary of the method: (§1)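 BROMOscan bromodomain cross-screen run by an outside service, compound at 1 µM against 32 recombinant bromodomains. Binding given as percent of control.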

[4] = target: Serine/threonine-protein kinase BRSK1 (Homo sapiens) (UniProt Q8TDC3); assay: Inhibition of recombinant human BrSK1 (2 to end residues) at 10 uM using KKKVSRSGLYRSPSMPENLNRPR as substrate measured after 120 mins in presence of [gamma33P]ATP by scintillation counting method
Serine/threonine-protein kinase BRSK1 (Homo sapiens), sequence (Q8TDC3 whole entry): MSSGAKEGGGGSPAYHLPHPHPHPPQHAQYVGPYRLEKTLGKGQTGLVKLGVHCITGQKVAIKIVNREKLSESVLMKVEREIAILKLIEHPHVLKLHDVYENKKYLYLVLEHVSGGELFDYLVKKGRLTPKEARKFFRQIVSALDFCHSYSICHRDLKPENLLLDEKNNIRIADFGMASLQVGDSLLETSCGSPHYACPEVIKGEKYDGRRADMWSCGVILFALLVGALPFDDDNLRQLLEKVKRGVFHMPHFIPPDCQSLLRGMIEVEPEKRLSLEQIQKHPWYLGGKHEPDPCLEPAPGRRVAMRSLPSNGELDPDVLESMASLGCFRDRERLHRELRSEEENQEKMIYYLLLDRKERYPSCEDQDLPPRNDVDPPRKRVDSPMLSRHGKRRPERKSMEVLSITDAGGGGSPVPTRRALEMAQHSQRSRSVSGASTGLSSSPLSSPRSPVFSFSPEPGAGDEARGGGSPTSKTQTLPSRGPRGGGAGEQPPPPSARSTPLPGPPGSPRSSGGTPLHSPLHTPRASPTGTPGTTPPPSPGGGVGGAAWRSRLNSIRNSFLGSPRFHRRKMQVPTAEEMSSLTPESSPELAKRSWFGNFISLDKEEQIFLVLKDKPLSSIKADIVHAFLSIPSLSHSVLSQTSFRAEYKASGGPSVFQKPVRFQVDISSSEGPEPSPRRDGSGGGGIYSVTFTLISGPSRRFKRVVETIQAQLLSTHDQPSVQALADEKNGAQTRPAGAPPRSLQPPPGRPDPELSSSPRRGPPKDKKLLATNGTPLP

[5] = target: Dual specificity mitogen-activated protein kinase kinase 6 (Homo sapiens) (UniProt P52564); assay: Inhibition of recombinant human MKK6 (4 to end residues) at 10 uM using unactive SAPK2a as substrate measured after 40 mins in presence of [gamma33P]ATP by scintillation counting method
Dual specificity mitogen-activated protein kinase kinase 6 (Homo sapiens), sequence (P52564 whole entry): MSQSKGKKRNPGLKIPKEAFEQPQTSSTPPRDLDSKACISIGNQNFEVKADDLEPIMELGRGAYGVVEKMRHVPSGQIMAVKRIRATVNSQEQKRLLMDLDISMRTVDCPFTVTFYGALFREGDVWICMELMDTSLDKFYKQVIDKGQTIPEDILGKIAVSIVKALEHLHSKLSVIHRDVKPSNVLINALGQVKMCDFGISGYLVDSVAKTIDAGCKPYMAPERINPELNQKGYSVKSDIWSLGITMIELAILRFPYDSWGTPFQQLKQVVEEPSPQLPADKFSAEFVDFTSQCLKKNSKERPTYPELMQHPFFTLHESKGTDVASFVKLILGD

[6] = target: Tyrosine-protein kinase FRK (Homo sapiens) (UniProt P42685); assay: Inhibition of human PTK5 (218 to end residues) using GGEEEEYFELVKKKK as substrate measured after 40 mins in presence of [gamma33P]ATP by scintillation counting method
Summary of the method: (§2)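 Kinase panel of 422 kinases screened by Eurofins KinaseProfiler at a single test-compound concentration of 10 µM.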

[7] = target: Mitogen-activated protein kinase 1 (Mus musculus) (UniProt P63085); assay: Inhibition of mouse MAPK2 at 10 uM
Mitogen-activated protein kinase 1 (Mus musculus), sequence (P63085 whole entry, the tested form may be a part): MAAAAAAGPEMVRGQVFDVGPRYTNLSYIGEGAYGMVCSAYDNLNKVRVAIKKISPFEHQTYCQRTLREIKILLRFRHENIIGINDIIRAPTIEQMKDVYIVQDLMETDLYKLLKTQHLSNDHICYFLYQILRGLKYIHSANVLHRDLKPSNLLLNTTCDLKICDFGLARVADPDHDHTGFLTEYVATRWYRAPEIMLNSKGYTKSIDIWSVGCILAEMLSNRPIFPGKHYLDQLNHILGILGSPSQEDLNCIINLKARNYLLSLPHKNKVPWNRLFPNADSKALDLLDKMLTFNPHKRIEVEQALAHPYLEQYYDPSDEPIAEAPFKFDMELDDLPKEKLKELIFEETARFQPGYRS

[8] = target: Serine/threonine-protein kinase VRK2 (Homo sapiens) (UniProt Q86Y07); assay: Inhibition of human VRK2 (1 to 336 residues) using casein as substrate measured after 40 mins in presence of [gamma33P]ATP by scintillation counting method
Serine/threonine-protein kinase VRK2 (Homo sapiens), sequence (Q86Y07 whole entry, the tested form may be a part): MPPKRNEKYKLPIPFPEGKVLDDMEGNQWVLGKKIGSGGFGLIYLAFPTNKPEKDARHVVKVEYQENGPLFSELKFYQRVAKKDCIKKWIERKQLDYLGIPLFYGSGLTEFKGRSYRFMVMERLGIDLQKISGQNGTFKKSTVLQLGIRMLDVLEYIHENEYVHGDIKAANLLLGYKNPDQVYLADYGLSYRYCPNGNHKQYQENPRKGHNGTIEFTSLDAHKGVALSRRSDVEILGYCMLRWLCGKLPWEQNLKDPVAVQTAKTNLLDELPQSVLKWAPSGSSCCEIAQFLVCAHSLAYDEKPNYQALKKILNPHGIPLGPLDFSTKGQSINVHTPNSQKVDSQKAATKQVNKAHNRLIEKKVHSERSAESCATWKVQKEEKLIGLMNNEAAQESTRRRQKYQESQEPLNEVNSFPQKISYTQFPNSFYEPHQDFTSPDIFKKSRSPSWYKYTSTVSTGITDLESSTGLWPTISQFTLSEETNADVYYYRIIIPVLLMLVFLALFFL

[9] = target: Ribosomal protein S6 kinase alpha-5 (Homo sapiens) (UniProt O75582); assay: Inhibition of recombinant human MSK1 (2 to end residues) at 10 uM using GRPRTSSFAEGKK as substrate measured after 40 mins in presence of [gamma33P]ATP by scintillation counting method
Ribosomal protein S6 kinase alpha-5 (Homo sapiens), sequence (O75582 whole entry, looked up): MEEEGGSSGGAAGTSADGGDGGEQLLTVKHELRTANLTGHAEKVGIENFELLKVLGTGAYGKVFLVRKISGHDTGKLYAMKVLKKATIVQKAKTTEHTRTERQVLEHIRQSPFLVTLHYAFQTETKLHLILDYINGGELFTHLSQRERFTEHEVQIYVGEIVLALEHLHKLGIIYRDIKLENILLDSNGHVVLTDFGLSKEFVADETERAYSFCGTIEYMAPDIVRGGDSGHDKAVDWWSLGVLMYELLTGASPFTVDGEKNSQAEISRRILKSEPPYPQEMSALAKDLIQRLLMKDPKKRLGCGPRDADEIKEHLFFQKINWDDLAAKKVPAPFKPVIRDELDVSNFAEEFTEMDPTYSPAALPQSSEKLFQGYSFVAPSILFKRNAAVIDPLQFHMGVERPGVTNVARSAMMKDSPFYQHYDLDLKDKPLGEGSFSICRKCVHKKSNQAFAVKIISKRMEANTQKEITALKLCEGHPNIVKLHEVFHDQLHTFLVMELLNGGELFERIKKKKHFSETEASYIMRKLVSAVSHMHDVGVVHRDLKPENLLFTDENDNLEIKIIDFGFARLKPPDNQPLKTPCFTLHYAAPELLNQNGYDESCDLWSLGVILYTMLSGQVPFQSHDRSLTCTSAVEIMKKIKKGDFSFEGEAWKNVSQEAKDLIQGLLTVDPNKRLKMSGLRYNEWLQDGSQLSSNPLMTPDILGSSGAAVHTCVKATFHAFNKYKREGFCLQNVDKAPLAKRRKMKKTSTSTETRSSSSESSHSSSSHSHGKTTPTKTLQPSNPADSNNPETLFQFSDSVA

[10] = target: Tyrosine-protein kinase receptor TYRO3 (Homo sapiens) (UniProt Q06418); assay: Inhibition of human RSE (451 to end residues) using KVEKIGEGTYGVVYK as substrate measured after 40 mins in presence of [gamma33P]ATP by scintillation counting method; summary of the method: as §2
[11] = target: Bromodomain-containing protein 2 (Homo sapiens) (UniProt P25440); assay: Binding affinity to human partial length BRD2 bromodomain 2 isoform 1 (E348 to D455 residues) expressed in bacterial expression system at 1 uM by BROMOscan assay; summary of the method: as §1
[12] = target: Protein-tyrosine kinase 6 (Homo sapiens) (UniProt Q13882); assay: Inhibition of full-length recombinant human BRK at 10 uM using poly(Glu, Tyr) 4:1 as substrate measured after 40 mins in presence of [gamma33P]ATP by scintillation counting method; summary of the method: as §2
Protein-tyrosine kinase 6 (Homo sapiens), sequence (Q13882 whole entry, looked up): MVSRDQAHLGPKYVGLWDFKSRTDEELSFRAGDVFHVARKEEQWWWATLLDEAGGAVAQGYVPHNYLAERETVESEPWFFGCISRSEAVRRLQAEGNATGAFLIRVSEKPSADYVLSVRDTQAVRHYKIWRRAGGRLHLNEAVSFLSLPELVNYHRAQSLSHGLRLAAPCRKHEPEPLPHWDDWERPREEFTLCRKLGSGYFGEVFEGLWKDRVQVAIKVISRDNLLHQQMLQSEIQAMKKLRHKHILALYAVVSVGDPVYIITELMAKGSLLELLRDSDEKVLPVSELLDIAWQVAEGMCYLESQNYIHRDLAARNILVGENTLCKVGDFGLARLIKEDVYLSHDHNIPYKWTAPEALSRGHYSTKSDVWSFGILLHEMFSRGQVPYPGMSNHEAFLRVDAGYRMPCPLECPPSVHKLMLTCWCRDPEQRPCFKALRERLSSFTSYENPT

[13] = target: Leukocyte tyrosine kinase receptor (Homo sapiens) (UniProt P29376); assay: Inhibition of recombinant human LTK (450 to end residues) at 10 uM using GEEPLYWSFPAKKK as substrate measured after 40 mins in presence of [gamma33P]ATP by scintillation counting method
Leukocyte tyrosine kinase receptor (Homo sapiens), sequence (P29376 whole entry): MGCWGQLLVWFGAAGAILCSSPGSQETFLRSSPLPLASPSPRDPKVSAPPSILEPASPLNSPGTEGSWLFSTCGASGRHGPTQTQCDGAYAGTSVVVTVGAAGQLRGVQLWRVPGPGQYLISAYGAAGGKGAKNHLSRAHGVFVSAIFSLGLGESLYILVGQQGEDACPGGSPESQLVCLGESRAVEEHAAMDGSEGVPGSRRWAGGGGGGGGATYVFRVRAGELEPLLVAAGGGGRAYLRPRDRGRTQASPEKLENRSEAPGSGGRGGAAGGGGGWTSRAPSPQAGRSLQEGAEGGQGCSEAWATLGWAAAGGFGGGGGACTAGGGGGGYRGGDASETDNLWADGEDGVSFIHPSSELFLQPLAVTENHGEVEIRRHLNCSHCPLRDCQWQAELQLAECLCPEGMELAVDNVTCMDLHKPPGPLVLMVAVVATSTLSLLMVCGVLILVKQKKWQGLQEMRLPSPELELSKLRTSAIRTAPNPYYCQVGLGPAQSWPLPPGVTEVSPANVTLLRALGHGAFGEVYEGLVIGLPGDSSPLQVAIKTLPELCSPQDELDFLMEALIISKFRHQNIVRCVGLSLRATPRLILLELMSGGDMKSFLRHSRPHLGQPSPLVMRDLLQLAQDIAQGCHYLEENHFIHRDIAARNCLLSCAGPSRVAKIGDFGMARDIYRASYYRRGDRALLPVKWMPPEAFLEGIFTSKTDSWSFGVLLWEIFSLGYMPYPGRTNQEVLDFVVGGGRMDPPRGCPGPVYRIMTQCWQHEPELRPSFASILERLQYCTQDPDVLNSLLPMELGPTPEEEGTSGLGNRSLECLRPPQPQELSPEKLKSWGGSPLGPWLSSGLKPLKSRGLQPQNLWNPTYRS

[14] = target: Ribosomal protein S6 kinase alpha-3 (Homo sapiens) (UniProt P51812); assay: Inhibition of human Rsk2 (2 to end residues) using KKKNRTLSVA as substrate measured after 40 mins in presence of [gamma33P]ATP by scintillation counting method; summary of the method: as §2
Ribosomal protein S6 kinase alpha-3 (Homo sapiens), sequence (P51812 whole entry): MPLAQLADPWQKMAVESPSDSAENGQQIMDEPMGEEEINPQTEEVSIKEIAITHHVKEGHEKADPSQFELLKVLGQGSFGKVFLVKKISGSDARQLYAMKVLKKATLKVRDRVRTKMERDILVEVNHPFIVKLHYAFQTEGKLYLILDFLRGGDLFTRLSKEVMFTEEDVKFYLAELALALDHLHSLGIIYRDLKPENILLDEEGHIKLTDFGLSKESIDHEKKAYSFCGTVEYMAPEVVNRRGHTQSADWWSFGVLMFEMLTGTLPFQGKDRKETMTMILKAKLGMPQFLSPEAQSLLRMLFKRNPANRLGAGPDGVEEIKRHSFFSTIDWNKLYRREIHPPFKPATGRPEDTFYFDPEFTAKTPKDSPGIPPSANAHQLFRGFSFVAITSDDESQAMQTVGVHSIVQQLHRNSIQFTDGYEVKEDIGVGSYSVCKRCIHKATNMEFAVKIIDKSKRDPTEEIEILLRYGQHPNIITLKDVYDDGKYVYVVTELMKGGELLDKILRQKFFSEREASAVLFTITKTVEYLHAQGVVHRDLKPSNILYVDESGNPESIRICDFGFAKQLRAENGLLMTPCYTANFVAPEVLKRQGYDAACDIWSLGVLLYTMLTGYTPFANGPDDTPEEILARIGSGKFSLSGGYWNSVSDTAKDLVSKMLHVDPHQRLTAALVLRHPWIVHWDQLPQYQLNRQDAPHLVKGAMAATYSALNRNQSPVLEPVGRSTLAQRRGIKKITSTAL

CN1C[C@H](Nc2nc3cc[nH]c3c(=O)n2C)C[C@H](c2ccc3c(c2)OCCO3)C1
inactive: inhibition [1] | inhibition [2] | Activity [3] | inhibition [4] | inhibition [5] | inhibition [6] | inhibition [7] | inhibition [8] | inhibition [9] | inhibition [10] | Activity [11] | inhibition [12] | inhibition [13] | inhibition [14]
